Screening results as filed in PubChem.
PGC1a acetyl inh: inhibitors of PGC1a acetylation signal, primary screen, cell-based, U2OS, AlphaScreen, inhibitor mode; hit rate 0.17% among 350,000; AlphaScreen anti-acetyl-lysine; with virally co-expressed GCN5 acetyltransferase; AID 651687, 2012; inhibition, % at 15.6 µM;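 active = every replicate shows inhibition of at least 40%; inconclusive = mean inhibition at least 40% but some replicate below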;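 note: 0% = neutral control wells and 100% = positive control wells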
CFTR F508del cor: F508del CFTR correction, initial screen, CFBE line, single point; CFBE cells, YFP halide quenching; stimulated with forskolin plus potentiator P3; % fluorescence drop versus neutral controls; activity (quench increase), % at 7.58 µM; hit rate 0.36% among 350,000; AID 720511, 2013;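 active = mean added fluorescence quench of at least 8% versus neutral control, with both replicates also reaching 8%; inconclusive = only one of the mean or replicate conditions met; inactive = mean below 8% and not both replicates reaching 8%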;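 note: cells transiently co-express mutant CFTR-F508del with the halide-sensitive YFP; corrector assay measuring rescue of mutant channel to the surface after 24 h compound exposure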
PAX8 reporter: inhibitors of PAX8-driven TPO luciferase reporter, primary screen, RMG-I cells, single concentration; SteadyGlo, 24 h; inhibition, % at 12.6 µM; hit rate 1.2% among 360,000;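 active = mean replicate inhibition at least 60% with every replicate also reaching 60%; inconclusive = only one of the two criteria is met; inactive = mean below 60% and not all replicates reaching 60%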;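 note: luciferase light reporting Pax8 driven TPO promoter activity; plate controls were median of neutral control wells for no effect and mitoxantrone controls for full effect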
FN deposit inh: inhibitors of fibronectin matrix deposition, primary screen, AH1F cells, Alexa488-fibronectin fluorescence, plate reader. AH1F fibroblasts, overnight. inhibition, % at 12.6 µM. hit rate 0.086% among 350,000. AID 743247, 2014;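 active = mean inhibition across replicates of 30% or more, regardless of how many single replicates reach that level; inconclusive = mean under 30% yet at least half of replicates reach 30%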;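 note: positive control wells lacked labelled fibronectin entirely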
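Measured by – fluorescence 485/525 nm · System – AH1F fibroblast monolayer, labelled fibronectin deposition · Amount – 10000 cells per well · Buffer or medium – serum-reduced DMEM (2% serum) · Doses – single dose, pinned · Also added – fluorescent fibronectin at 24 nM final · Schedule – 1 h cell attachment, overnight exposure to compound and label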
EWS-Fli inh: EWS/Fli-driven NR0B1 reporter inhibitors, primary screen, A673 cells, NR0B1 luciferase, luminescence, MLPCN library. viability-normalised. inhibition, % at 12.6 µM. hit rate 0.67% among 350,000. AID 651661, 2012;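 active = mean inhibition of at least 50% after viability correction, with every replicate also passing that limit; inconclusive = mean reaches 50% but only one of two replicates passes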;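 note: firefly luciferase signal divided by Alamar Blue viability fluorescence both relative to DMSO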
HIV Env fusion: inhibitors of HIV-1 Env-driven cell-cell fusion, primary screen, HeLa-JRFL effector, CEM21 target cells, luciferase. inhibition, % at 12.3 µM. hit rate 1.1% among 360,000;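 active = mean replicate inhibition score of at least 50 and every replicate individually at or above 50; inconclusive = only one of the two criteria met; inactive = mean below 50 and not all replicates reaching 50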;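 note: 0% = plate neutral controls and 100% = maraviroc near 300 nM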
The depositor's hits bear a star; ? = inconclusive; / = no result given; [ ] = remark or other dose. This is a sample that favours compounds with a hit; in the whole collection about 2.3% have one here.

SMILES	PGC1a acetyl inh	CFTR F508del cor	PAX8 reporter	FN deposit inh	EWS-Fli inh	HIV Env fusion
Cc1cccc(N(CC(O)CON=C2c3ccccc3-c3ccccc32)S(C)(=O)=O)c1 (stereo unspecified)	-4	/	/	-6	/	65*
C[C@H](CO)N1C[C@H](C)[C@H](CN(C)S(=O)(=O)c2ccccc2)OCCCC[C@H](C)Oc2ccc(NC(=O)NC3CCCCC3)cc2C1=O	-1	-5	34	-17	8	-99[16.7 µM]
C[C@@H]1CN([C@@H](C)CO)C(=O)c2cc(NC(=O)Nc3ccc(F)cc3)ccc2O[C@@H](C)CCCCO[C@@H]1CN(C)S(=O)(=O)c1ccccc1	-2	2	-13	/	4	-8[16.7 µM]
COCCNC(=O)CCc1c(C)nc2c(c(C)nn2-c2ccc(C)cc2)c1C	/	-2	-4	3	3	8
Cc1cccc(-n2c(SCC(=O)NCc3ccco3)nc3ccccc3c2=O)c1	/	/	/	11	/	62*
O=S(=O)(c1ccc(F)cc1)N(CCO)CC(O)Cn1c2ccccc2c2ccccc21 (stereo unspecified)	-8	/	/	/	/	66*
COc1cccc2c1C(=N)c1c(O)c3c(c(O)c1C2=O)CC(O)(C(C)=O)CC3OC1CC(N)C(O)C(C)O1 (stereo unspecified)	2	/	/	/	/	/
COc1cccc(NC(=O)C[C@@H]2CC[C@@H]3[C@H](COc4ccc(NC(C)=O)cc4C(=O)N3C)O2)c1	18	-3	-7	-2	-5	-1[16.7 µM]
COc1ccc(-n2nnnc2SCC(=O)NCCc2ccccc2)cc1OC	/	4	25	-6	0	8
Cc1ccc(NC(=O)CN(C)C(=O)Cc2ccc(Cl)c(Cl)c2)cc1	/	-2	22	0	-28	6
O=C(Cc1ccccn1)NCC[C@@H]1CC[C@@H](NC(=O)Nc2ccc(C(F)(F)F)cc2)[C@@H](CO)O1	45*	8	69*	10	-14	1[16.7 µM]
COCC(=O)N1C[C@H](C)[C@@H](OC)CN(C)C(=O)c2cc(NC(=O)c3cc(C)on3)ccc2OC[C@H]1C	4	0	-4	-1	3	15[16.7 µM]
C(=NN1CCCCCC1)c1ccc2ccccc2n1	4	-2	/	-2	88*	?
COc1ccc(CNCC(=O)Nc2ccccc2-n2cccc2)cc1	6	10*	29	0	21	-29
O=C(C[C@H]1CC[C@H]2[C@@H](COC[C@@H](O)CN2S(=O)(=O)c2ccccc2)O1)N[C@H]1CCN(Cc2ccccc2)C1	-1	1	4	-13	-10	/
O=C(Nc1ccccc1)N[C@H]1CC[C@@H](CCNC(=O)c2ccccc2F)O[C@@H]1CO	-4	1	12	/	10	-1[16.7 µM]
COc1ccccc1C(=O)NCCNc1nc2cc(C)cc(C)c2cc1C#N	8	2	-7	-1	2	10
C[C@@H]1CN([C@H](C)CO)C(=O)c2cc(NC(=O)Nc3ccc(C(F)(F)F)cc3)ccc2O[C@@H](C)CCCCO[C@H]1CN(C)Cc1ccccc1	-27	4	113*	0	77*	66*[16.7 µM]
Cc1cc(C)c(CN2CCN(C(=O)Cn3cnc4c(NCc5ccccc5)ncnc43)CC2)c(C)c1	/	1	23	/	21	87*
O=C(Nc1ccccc1N1CCN(C(=O)c2ccccc2)CC1)c1ccc(Br)o1	1	1	26	/	/	69*
COc1ccc(-c2nnc(Nc3nc4c(OC)cccc4s3)o2)cc1	3	/	/	/	/	72*
COc1ccc(-c2cc3ccccc3cn2)cc1	6	-1	-31	-2	18	/
COCc1cn(CC[C@@H]2CC[C@H](NC(=O)Nc3ccc(OC)cc3)[C@H](CO)O2)nn1	-3	-2	-1	/	-2	3[16.7 µM]
O=C1/C(=C\c2ccc(Cl)c(Cl)c2)CN(C(=O)CCN2CCOCC2)C/C1=C/c1ccc(Cl)c(Cl)c1	?	-5	89*	4	56*	/
C[C@@H]1CCCCO[C@H](CN(C)Cc2ccncc2)[C@@H](C)CN([C@@H](C)CO)C(=O)c2cc(NC(=O)Nc3ccccc3)ccc2O1	-10	-1	7	1	/	-43[16.7 µM]
SMILES	PGC1a acetyl inh	CFTR F508del cor	PAX8 reporter	FN deposit inh	EWS-Fli inh	HIV Env fusion
CC(O)CC(=O)OC[C@]12CC[C@H]3[C@@](C)(CC[C@H]4C(C)(C)CCC[C@]34C)[C@@H]1CC(C1=CC(=O)OC1O)O2 (stereo partly specified)	21	-11	/	/	59*	/
CC(=O)Nc1cccc2c1O[C@@H](CN(C)C(=O)NC(C)C)[C@H](C)CN(C)C2=O	/	/	/	-13	/	/
CC(=O)Nc1ccc(NC2=CC(=O)c3ccccc3C2=O)cc1	/	-3	-35	4	-134	-49
CCOC(=O)C1(Cc2ccccc2)CCCN(CCO)C1 (stereo unspecified)	-9	1	14	8	-4	20
C[C@@H]1CN([C@@H](C)CO)C(=O)c2cc(Br)cnc2O[C@H]1CN(C)C(=O)C1CCOCC1	5	1	/	11	-9	-6[16.7 µM]
Cc1ccc(N2C(=O)N3[C@H](c4ccc(F)cc4)[C@@H]4C(=O)N(C5CCCCC5)C(=O)[C@@H]4[C@]3(Cc3ccccc3)C2=O)cc1	/	-1	17	-1	3	56*
CC(C)CNC(=O)N1c2ccccc2Sc2ccccc21	/	-1	13	6	8	11
COc1ccc(OC)c(-c2cnc(OC(C)(C)C)nc2OC(C)(C)C)c1	3	14*	11	-7	71*	-178
Cc1ccc(-c2n[nH]c(=S)n2/N=C/c2cccn2C)cc1	50*	/	/	/	/	/
CCS(=O)(=O)N1CC2(C1)[C@H](c1ccccc1)[C@H](CO)N2C(=O)C1CC1	-6	-4	-3	/	3	/
Cc1ccccc1NC(=O)CC1c2ccccc2CC(C)(C)N1C (stereo unspecified)	83*	0	7	7	0	1
O=C(Nc1ccc(Cl)cc1)Nc1cccc(C(=O)O)c1	9	0	86*	0	82*	71*
C[C@@H]1CN([C@H](C)CO)C(=O)Cc2cc(NC(=O)Cc3cn(C)c4ccccc34)ccc2O[C@H]1CN(C)Cc1ccc(C(F)(F)F)cc1	-14	0	28	-7	9	-17[16.7 µM]
O=C1[C@H]2[C@@H](c3ccc(Cl)cc3)N3C(=O)N(c4cccc(Cl)c4)C(=O)[C@@]3(Cc3ccccc3)[C@H]2C(=O)N1C1CCCCC1	2	-1	18	-2	8	97*
C[C@H]1CN([C@@H](C)CO)C(=O)c2cc(C3=CCCC3)cnc2O[C@H]1CN(C)C	4	1	/	-2	-7	-2[16.7 µM]
Cc1ccccc1CNS(=O)(=O)c1ccc2c(c1)C(C)(C)C(=O)N2C	-4	0	-3	9	/	-10
CCCc1cc(=O)oc2c3c(cc(OCC(=O)N[C@@H](C)C(=O)O)c12)OC(C)(C)CC3	-1	-4	7	0	6	8
